High-throughput results deposited in PubChem by several laboratories.
ASAP1 GAP inh: ASAP1 ArfGAP inhibition. ASAP1-stimulated ARF1 GTP hydrolysis, GDP FP detection. Q9ULH1. AID 624377. inhibition, % at 16.5 µM. 0.19% of 360,000 active; in the data active = inhibition above about 25%;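 also: 0% = vehicle with enzyme and substrate and 100% = no enzyme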
TDP2 absorb: blocks human TDP2 phosphodiesterase activity. recombinant TDP2, T5PNP hydrolysis, p-nitrophenol absorbance 415 nm. inhibition, % at 12.8 µM. 0.34% of 370,000 active. AID 720702;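 active = inhibition above the mean of all tested compounds plus 3 SD, set per campaign, cut at about 25% in these data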;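 also: 0% = DMSO with enzyme and 100% = buffer with substrate but no TDP2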
Target sequence (O95551 whole entry, looked up): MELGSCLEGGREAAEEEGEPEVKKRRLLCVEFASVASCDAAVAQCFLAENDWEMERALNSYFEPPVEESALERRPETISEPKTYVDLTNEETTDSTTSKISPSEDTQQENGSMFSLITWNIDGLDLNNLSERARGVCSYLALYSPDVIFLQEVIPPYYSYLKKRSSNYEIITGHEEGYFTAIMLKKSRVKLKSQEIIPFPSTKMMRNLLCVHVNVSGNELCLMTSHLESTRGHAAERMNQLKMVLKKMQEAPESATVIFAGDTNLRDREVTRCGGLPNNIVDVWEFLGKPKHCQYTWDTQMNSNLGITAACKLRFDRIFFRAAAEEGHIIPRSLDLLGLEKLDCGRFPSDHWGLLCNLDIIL
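Material: recombinant human TDP2; quantity: TDP2 enzyme at 120 nM final; medium: Tris-HCl pH 7.5 with MgCl2; compound: single concentration, 12.8 µM nominal, with 1% DMSO; incubation: 2 h enzyme incubation at 37 °C; signal: epi absorbance; measure: percent inhibition; benchmarks: high control without enzyme, low control DMSO plus TDP2; repeats: singlicate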
Casp6 inh: inhibitors of human caspase-6. P55212. purified caspase-6, Z-VEID-R110 cleavage fluorescence. inhibition, % at 12.5 µM. 0.53% of 350,000 active. AID 686996;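 active = mean inhibition across replicates at least about 35%, with every replicate also reaching that limit, limit read from the data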;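 also: 0% = median of neutral control wells and 100% = no fluorescence left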
ARFGAP1 inhibitor: rat ARFGAP1 inhibition; Q62848; Arfgap1-stimulated ARF1 GTP hydrolysis, GDP FP detection; inhibition, % at 16.5 µM; 0.26% of 360,000 active;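 active = inhibition above a per-plate limit, mean inhibition of low control wells plus 3 SD, cut at about 25% in these data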;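 also: 0% = DMSO wells with enzyme and 100% = wells lacking Arfgap1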
Target sequence (Q62848 1-136 limits assumed): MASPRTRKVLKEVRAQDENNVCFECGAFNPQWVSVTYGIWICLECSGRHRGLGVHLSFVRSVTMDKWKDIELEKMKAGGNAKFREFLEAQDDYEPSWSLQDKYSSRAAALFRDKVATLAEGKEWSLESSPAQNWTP
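Material: rat Arfgap1 catalytic domain, aa 1-136; also added: human ARF1(Δ1-17)-GTP substrate; compound dosing: one concentration, 16.5 µM, DMSO 1.26%; incubation: GTP hydrolysis reaction 2 h at 25 °C; measured by: Tracer-displacement fluorescence polarization with EDTA stop, 620/688 nm; evaluation: % inhibition from polarization; repeats: one replicate per compound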
LEDGF integ inh: blocks HIV-1 LEDGF/p75-dependent DNA integration; AID 743269; inhibition, % at 3.7 µM; TR-FRET IN-LEDGF/p75 DNA integration, Eu/Cy5; 0.64% of 370,000 active;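 active = inhibition above the screen-wide mean plus 3 SD, cut at about 13% in these data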;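 also: signal is the Cy5 over europium emission ratio at 671 and 618 nm; 0% = plate median of compound wells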
ASAP1 GAP conf: ASAP1 inhibition confirmed. shares compounds with ASAP1 GAP inh. ASAP1-stimulated Arf1 GTPase, GDP fluorescence polarization. inhibition, % at 16.5 µM. 37% of 620 active. AID 624431;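 active = mean inhibition over triplicates exceeds the hit threshold derived for the earlier primary screening run, cut at about 25% in these data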
Active calls of the source: *. In the library only some 1.3% were active in any assay of this set; here they are far more common.

Screening CC1(C)Cc2nc3sc4c(=O)n(CC(=O)NCc5ccco5)cnc4c3cc2CO1 returned ASAP1 GAP inh 25.2*, TDP2 absorb 7.2, ARFGAP1 inhibitor 0.5, LEDGF integ inh -0.8 and ASAP1 GAP conf 7.6.
Screening CCOC(=O)C1CCCN(C(=O)c2cccc(S(=O)(=O)N(Cc3ccccc3)c3ccccc3OC)c2)C1 (stereo unspecified) returned ASAP1 GAP inh 29.3*, TDP2 absorb -23.7, Casp6 inh 1.3, ARFGAP1 inhibitor -5.5, LEDGF integ inh 4.1 and ASAP1 GAP conf 0.2.
O=C1CS/C(=N/N=C/c2ccccc2)N1c1ccc(O)cc1 was read as ASAP1 GAP inh 11.0, TDP2 absorb 13.4, Casp6 inh -1.4, ARFGAP1 inhibitor 2.5 and LEDGF integ inh -0.1.
`COc1cc(/C=C/C(=O)Nc2cc(C(F)(F)F)ccc2Cl)cc(OC)c1OC` gave ASAP1 GAP inh 25.0*, TDP2 absorb -10.0, ARFGAP1 inhibitor 2.0, LEDGF integ inh -0.2 and ASAP1 GAP conf 14.4.
Screening CC(=O)Nc1ccc(S(=O)(=O)N2CCCN(S(=O)(=O)c3ccc(C)cc3)CC2)cc1 returned ASAP1 GAP inh 9.2, TDP2 absorb -2.5, ARFGAP1 inhibitor -5.4 and LEDGF integ inh -6.8.
Cc1ccc(S(=O)(=O)N2CCN(C(=O)/C=C/c3ccco3)CC2)cc1 was read as ASAP1 GAP inh -6.5, TDP2 absorb 1.7, Casp6 inh 8.6, ARFGAP1 inhibitor 5.7 and LEDGF integ inh 5.6.
CCOc1cccc(N(C(=O)CNC(=O)c2ccco2)C(C(=O)NCC2CCCO2)c2ccccc2)c1 (stereo unspecified) was read as ASAP1 GAP inh 25.2*, TDP2 absorb 8.2, Casp6 inh -0.9, ARFGAP1 inhibitor 3.9, LEDGF integ inh 0.0 and ASAP1 GAP conf 0.9.
Screening Cc1cccc(NC(=O)Cn2nnc(C(=O)Nc3ccc(F)c(Cl)c3)c2N)c1 returned ASAP1 GAP inh 2.1, TDP2 absorb -5.5, Casp6 inh -2.7, ARFGAP1 inhibitor 4.8 and LEDGF integ inh -5.0.
Screening CCOC(=O)N1CCN(C2=C(NS(=O)(=O)c3ccc(Br)cc3)C(=O)c3ccccc3C2=O)CC1 returned ASAP1 GAP inh -3.1, TDP2 absorb 15.0, Casp6 inh 4.5, ARFGAP1 inhibitor -0.8 and LEDGF integ inh 5.5.
`C=CCN(C/C(=N\O)c1sc(C(=O)OCC)nc1C)c1cccc(Br)c1` gave ASAP1 GAP inh 25.7*, TDP2 absorb -2.9, ARFGAP1 inhibitor 6.8, LEDGF integ inh -0.1 and ASAP1 GAP conf 15.3.
C[C@H](CCC(=O)OCc1cn(CC(=O)c2ccc(O)cc2)nn1)C1CC[C@H]2[C@@H]3CC[C@@H]4C[C@H](O)CC[C@]4(C)[C@H]3C[C@H](O)[C@]12C (stereo partly specified) was read as ASAP1 GAP inh 28.9*, TDP2 absorb -14.2, ARFGAP1 inhibitor 24.3, LEDGF integ inh -0.5 and ASAP1 GAP conf 16.8.
c1ccc(OCCn2cnc3ccccc32)cc1 was read as ASAP1 GAP inh 7.9, TDP2 absorb 5.4, Casp6 inh 0.1, ARFGAP1 inhibitor 6.8 and LEDGF integ inh -1.9.
Screening N#C/C(=C\c1ccc([N+](=O)[O-])o1)c1nc2ccccc2[nH]1 returned ASAP1 GAP inh 29.2*, TDP2 absorb 5.7, Casp6 inh 12.8, ARFGAP1 inhibitor -4.4, LEDGF integ inh 0.1 and ASAP1 GAP conf 21.7.
CC(=O)C1=C(O)C(=O)N(Cc2cccnc2)C1c1ccccc1Cl (stereo unspecified) was read as ASAP1 GAP inh -0.5, TDP2 absorb -1.1, ARFGAP1 inhibitor 2.0 and LEDGF integ inh -1.2.
For CCCC(=O)N1CCCC1(C)C(=O)Nc1ccc2c(c1)CCN2C(C)=O (stereo unspecified) the results were ASAP1 GAP inh -1.7, TDP2 absorb -1.3, Casp6 inh 0.1, ARFGAP1 inhibitor -9.2 and LEDGF integ inh 3.1.
For CCN1CCN(c2nc3ccccc3nc2C(C#N)S(=O)(=O)c2ccc(C)cc2)CC1 (stereo unspecified) the results were ASAP1 GAP inh -2.4, TDP2 absorb 2.9, ARFGAP1 inhibitor -8.2 and LEDGF integ inh 0.8.
`O=C(CSc1nn(-c2ccccc2)c(=S)s1)Nc1ncccn1` gave ASAP1 GAP inh 25.9*, TDP2 absorb -3.1, Casp6 inh -5.5, ARFGAP1 inhibitor 11.9, LEDGF integ inh 1.2 and ASAP1 GAP conf 43.9*.
COC(=O)c1ccccc1NC1=C/C(=N\S(=O)(=O)c2cccs2)c2ccccc2C1=O was read as ASAP1 GAP inh 35.4*, TDP2 absorb 12.0, Casp6 inh 0.9, ARFGAP1 inhibitor 10.9, LEDGF integ inh 0.8 and ASAP1 GAP conf 6.3.
Fc1ccccc1-c1n[nH]c(=S)n1C1CC1 was read as ASAP1 GAP inh -3.1, TDP2 absorb 11.0, Casp6 inh 0.3, ARFGAP1 inhibitor -8.8 and LEDGF integ inh 3.0.
`COc1ccc(C=NNC(=S)Nc2ccc(F)cc2)cc1OC` gave ASAP1 GAP inh 1.3, TDP2 absorb 5.2, Casp6 inh 2.3, ARFGAP1 inhibitor 12.0 and LEDGF integ inh -6.4.
For Cc1cc(C)c(S(=O)(=O)c2ccccc2)c(OC(=O)c2c(F)cccc2F)n1 the results were ASAP1 GAP inh 25.6*, TDP2 absorb 0.5, ARFGAP1 inhibitor 21.3, LEDGF integ inh 0.0 and ASAP1 GAP conf 11.2.
For Nn1c(COc2ccccc2F)nnc1SCC(=O)NC1CCCC1 the results were ASAP1 GAP inh -6.8, TDP2 absorb -7.1, Casp6 inh -4.2, ARFGAP1 inhibitor 1.1 and LEDGF integ inh -2.1.
`N=C1/C(=C\c2ccc(-c3cc(Cl)cc(Cl)c3)o2)C(=O)N=C2SC=C(c3ccccc3)N12` gave ASAP1 GAP inh 8.6, TDP2 absorb -5.1, ARFGAP1 inhibitor 1.3 and LEDGF integ inh 2.6.
Screening CSc1ccc(OCC(=O)Nc2ccc(N3CCOCC3)c(Cl)c2)cc1 returned ASAP1 GAP inh 0.8, TDP2 absorb -5.4, Casp6 inh 1.9, ARFGAP1 inhibitor 8.7 and LEDGF integ inh -6.9.
For Cc1ccc(S(=O)(=O)c2c(N)n(CCCN(C)C)c3nc4ccccc4nc23)cc1 the results were ASAP1 GAP inh -2.7, TDP2 absorb -0.7, Casp6 inh 5.6, ARFGAP1 inhibitor 0.6 and LEDGF integ inh 3.4.
Screening COc1cc2nc(NCCCN3CCN(C)CC3)n3nc(-c4ccccc4)nc3c2cc1OC returned ASAP1 GAP inh 36.4*, TDP2 absorb -6.2, ARFGAP1 inhibitor 15.8, LEDGF integ inh 6.8 and ASAP1 GAP conf 24.1.
`CC(=O)Nc1ccc(Sc2ccc([N+](=O)[O-])o2)cc1` gave ASAP1 GAP inh 30.9*, TDP2 absorb -6.1, Casp6 inh 9.6, ARFGAP1 inhibitor 0.9, LEDGF integ inh 6.4 and ASAP1 GAP conf 1.4.
Cn1c(=NC(=O)CS(=O)(=O)c2ccc(F)cc2)sc2ccccc21 was read as ASAP1 GAP inh -5.9, TDP2 absorb 4.9, Casp6 inh 1.6, ARFGAP1 inhibitor -2.3 and LEDGF integ inh 1.6.
